Source: PubChem (several laboratories)
Hits are enriched below; roughly 4.9% of the tested compounds scored in any of these assays.
STAT1 activator: activators of IFN-gamma induced STAT1 signaling. NIH 3T3 STAT1-luciferase reporter, luminescence; 100% = IFN-gamma alone, no compound. activation (% of control), % at 5.5 µM. 200,000 compounds, 2.6% hits. AID 932;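 active means activation above the screen-wide mean activation plus 3 SD, cut at about 130% in these data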
STAT1 inh: inhibitors of IFN-gamma induced STAT1 signaling; NIH 3T3 STAT1-luciferase reporter, luminescence; inhibition, % at 5.5 µM; 200,000 compounds, 0.35% hits;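 active means inhibition above a set limit, the mean inhibition across all tested compounds plus 3 SD, cut at about 34% in these data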
NF-kB expr up: raises NF-kB expression in human neuronal cells; 190,000 compounds, 1.6% hits; fold change at 12.5 µM; NF-kB reporter expression; hits give high values; in the data active means fold change above about 3.3
APP 5'UTR act: activates APP 5'UTR luciferase reporter; SH-SY5Y APP 5'UTR luciferase reporter, luminescence; zero percent = DMSO vehicle wells; activation, % at 2 µM; 190,000 compounds, 1% hits; AID 1276;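 active means activation above a set limit, based on mean plus 3 SD of controls, cut at about 140% in these data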
STAT3 inh: reduces IL-6 driven STAT3 reporter signal | 190,000 compounds, 0.89% hits | inhibition, % at 5.5 µM | U3A cells, IL-6 STAT3-luciferase reporter, luminescence; host cell line lacks STAT1 | AID 862;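 active means inhibition above the mean inhibition across all screened compounds plus 3 SD, cut at about 44% in these data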
STAT3 act: STAT3 signaling activation | U3A cells, IL-6 STAT3-luciferase reporter, luminescence; 100% = signal with IL-6 EC80 alone | activation (% of control), % at 5.6 µM | 190,000 compounds, 0.91% hits | AID 871;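 active means activation above the screen-wide mean of compound activation plus 3 SD, cut at about 130% in these data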
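Material: STAT1-lacking human U3A cells, STAT3 luciferase reporter | Benchmarks: IL-6-only wells as 100% reference | Probe or stimulus: IL-6 (33 ng/mL) | Timing: Compound 1 h, then IL-6 6 h at 37 °C | Detection: Luminescence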
Large screens that a line does not name were inactive.

Cc1nnc(SCC(=O)c2cc(C)n(C3CC3)c2C)s1	STAT1 activator 135.5
CCN1CCN(CCNC(=O)C2CCCN(Cc3nc(-c4cccc(Cl)c4)oc3C)C2)CC1 (configuration not stated)	none (no result: APP 5'UTR act)
Cc1ccc(/C=C/C(=O)O)cc1S(=O)(=O)NCc1ccco1	none
Cc1sccc1/C=N/NC(=O)c1cccc2ccccc12	none
COC(=O)CC(=O)CSc1nc2c(cc1C#N)CCCCC2	NF-kB expr up 4.97
CN1N=C(C(=O)Nc2ccc3c(c2)CCC3)CCC1=O	STAT1 activator 132
O=C(OCc1ccccc1)c1ccc2c(c1)-c1ccccc1C2=O	none
COc1ccc(N2C(N)=NC(N)=NC2(C)C)cc1	NF-kB expr up 3.92
COc1ccc(C(=O)N/N=C(/C)c2cccc(NC(=O)C(F)(F)F)c2)cc1	none
O=C(O)COn1c(-c2ccccc2)nc2ccc([N+](=O)[O-])cc21	STAT1 activator 143
CCn1c(O)c(C2=c3ccccc3=NC2=O)c2cc(Br)ccc21	STAT3 act 133.9
Nc1nc2c(Cl)cc(Cl)cc2s1	none
CC(=O)Nc1ccc(-c2cn3ccsc3n2)cc1	STAT1 activator 136, NF-kB expr up 3.4
Cc1c(CCO)c(=O)n(-c2ccccc2)n1S(=O)(=O)c1ccc(Cl)cc1	none
COc1ccc(/C=C2\SC(=O)N(CCNC(=O)CCS(=O)(=O)c3ccc(C)cc3)C2=O)cc1	STAT1 activator 130.6
O=C(c1cccc(C(F)(F)F)c1)N(c1ccccn1)C1CCCCC1	none
COc1cc(C)ccc1OCCOc1ccccc1Cl	none
COc1ccccc1OCC(=O)NCCC1=CCCCC1	none
O=C(Nc1ccccc1)c1sc(Cl)nc1-c1ccccc1	none
CCOc1ccc(S(=O)(=O)NC2CC2)cc1C(N)=O	none
CC1=NN(c2ccccc2)C(=O)/C1=C\c1cc(C)n(-c2ccccc2)c1C	none
CN(C)c1ccc(NC(=O)Oc2ccccc2)cc1	STAT1 activator 130.5
O=c1c2ccccc2cnn1CCOc1ccccc1	STAT1 inh 44, STAT3 inh 90
CCOC(=O)c1nc(NNC(C)=O)sc1C	none
Cc1ccc(-c2cc3cccc[n+]3cc2-c2ccc(C)cc2)cc1	STAT1 inh 36, STAT3 inh 61
CCOC(=O)c1[nH]cnc1C(=O)Nc1ccc(Cl)cc1	none
CCOC(=O)c1ccc2nc(C)c3c(c2c1)OC(C)C3 (configuration not stated)	none
CCN=C1NN=C(c2ccc(C)cc2)CS1	STAT3 inh 65.8
COc1ccc(-c2ccccc2)cc1NCc1ccc(OC)c(OC)c1	none
Cc1ccc2nc(-c3ccccn3)oc2c1	NF-kB expr up 4.46, APP 5'UTR act 175.6
CN(C)S(=O)(=O)c1ccc(Cl)c(NC(=O)COC(=O)C2CSC3(C)CCC(=O)N23)c1 (configuration not stated)	none
O=C(CSc1ncnc2ccccc12)c1ccco1	STAT1 activator 132.4, NF-kB expr up 5.58, APP 5'UTR act 146.1
COc1ccc(-c2noc(-c3ccoc3C)n2)cc1OC	STAT1 activator 143, NF-kB expr up 3.6
CCN=c1scc(C)n1/N=C/c1cc(Br)c(O)c(OC)c1	none
COc1ccc(N2CC(NC(=O)NCCC(C)C)CC2=O)cc1 (configuration not stated)	none
COc1ccc(CCNc2ncnc3c2oc2ccccc23)cc1OC	STAT3 inh 80
Clc1ccc(-c2nc3n(n2)Cc2ccccc2-3)cc1	STAT1 activator 150, NF-kB expr up 6.1, APP 5'UTR act 139
Cc1ccc(C(=O)Nc2ncc(C)s2)o1	STAT1 activator 135
CC1=C/C(=N\NC(=S)Nc2cccnc2)CC(C)(C)C1	STAT1 activator 134
CCOc1ccc(Nc2oc(-c3ccc(Cl)cc3)nc2C#N)cc1	none
CCCc1cc(=O)n2[nH]c(-c3ccccc3)cc2n1	STAT1 activator 133.9
O=C(NCCCN1CCCCCC1)c1ccc2c(c1)NC(=O)C(N1CCOCC1)S2 (configuration not stated)	none
O=S(=O)(c1ccccc1)c1cnc(-c2ccccc2)nc1N1CCCC1	STAT1 activator 145.8
COc1ccccc1Nc1nc2ccccc2[nH]1	none
CN(Cc1ccccc1)c1ncnc2c1cnn2-c1ccccc1	STAT1 activator 149.5, NF-kB expr up 4.69
COc1ccc(-c2nc(-c3ccncc3)no2)cc1OC	STAT1 activator 132
CC(C)c1ccc(C(=O)NC2=NCCS2)cc1	STAT1 activator 145.3, APP 5'UTR act 167.3
Cc1ccc(OCC(=O)Nc2ccccc2F)cc1C	none
COc1ccc(N2CCN(c3cc(C)c4ccccc4n3)CC2)cc1	none
O=[N+]([O-])c1cccnc1N/N=C/c1ccccc1O	STAT1 activator 130
O=C(CSc1nc2ccccc2[nH]1)N1CCCCC1	STAT1 activator 130.2
Clc1ccccc1OCc1nnc(-c2ccccc2)o1	STAT1 activator 151, NF-kB expr up 3.4, STAT3 act 144
Cc1cc(N2CCOCC2)ccc1/C=C1/SC(=O)NC1=O	STAT1 activator 152, NF-kB expr up 5.3, STAT3 act 138
CC1Cc2ccccc2N1C(=S)NC(=O)c1ccco1 (configuration not stated)	none
COc1cccc(NC(=O)c2ccc(CN3CCOCC3)cc2)c1	STAT1 activator 130.6
O=C(NC1=NCCS1)c1cccc(OC(F)F)c1	STAT1 activator 140.2, NF-kB expr up 4.09, APP 5'UTR act 150.2
Cc1ccc(NC(=O)c2noc3c2CCc2ccccc2-3)cc1	STAT1 activator 130.9
CNC(=S)Nc1cccc(C(C)=O)c1	none
CC(C)(C)C(=O)NC(=S)Nc1cccc(C(=O)O)c1	STAT1 activator 131 (no result: NF-kB expr up)
COc1ccc(N2CCN(C(=O)CSc3nnc4n3C(C)(C)Cc3ccccc3-4)CC2)cc1	none
NC(N)=N/N=C/c1ccccc1OC(F)F	none
CCC(O)CNC(=O)NC(=C(Cl)Cl)c1ccc(C)c(F)c1 (configuration not stated)	none
CCOC(=O)C1(CCCc2ccccc2)CCN(CC(O)CO)CC1 (configuration not stated)	none
C/C(=N\NC(=O)c1nn(C)c(C)c1Br)c1cccc(NC(=O)c2ccc(F)cc2)c1	STAT1 activator 138.7
CCN(CC)C(=O)Oc1ccc2c(=O)c(-c3ccccc3)coc2c1	NF-kB expr up 4.6
CCOc1ccc(-c2cn3ccccc3n2)cc1	STAT1 inh 53, NF-kB expr up 4.8, APP 5'UTR act 207, STAT3 inh 89
